Reference: ChEMBL document CHEMBL1127616, “Synthesis, structural characterization, and antitumor properties of a novel class of large-ring platinum(II) chelate complexes incorporating the cis-1,4-diaminocyclohexane ligand in a unique locked boat conformation” (J Med Chem, 1994)

Key:
Assay type in all cases: functional, organism-based
[1] = system: L1210; assay: Tested for in vivo weight change against murine L1210 leukemia at the dose of 3.0 mg/kg per injection in experiment 1; details: Mus musculus
How it was run: (§1)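 Leukemia life-span assays used CD2F1 (Balb/c × DBA/2F1) mice weighing 18–22 g. Cells were inoculated IP on day 0, and compounds in 0.9% saline were given IP, dosed by average cage weight. Weight change is the difference in mean group weight between the last and first treatment days.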

[2] = system: L1210; assay: Tested for the ratio of number of survivors / total number after 60 days at the dose of 6.0 mg/kg per injection against murine L1210 Pt-resistant leukemia; details: Mus musculus
How it was run: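 CD2F1 (Balb/c × DBA/2F1) mice, 18–22 g, randomized and inoculated IP with counted leukemia cells on day 0, then re-randomized. Three IP treatments, dissolved in 0.9% saline and dosed on average cage weight, with dose in mg/kg per injection across a full toxic-to-ineffective range. Median life span and %T/C were recorded. Survivors at 60 days were counted as cured and excluded from %T/C.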

[3] = system: Mus musculus; assay: Tested for the ratio of treated and control tumor to reach 750 mg against murine solid tumor M5076 sarcoma 9.0 mg/kg per injection
How it was run: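 Solid tumor growth delay assay; B16 melanoma and M5076 sarcoma were run in B6C3F1 (C57BL/6 × C3HF1) mice of 18–22 g. Tumor fragments were implanted SC on day 0, then drug in 0.9% saline was given IP on days 1, 5, 9 or days 3, 7, 11, mg/kg per injection. T − C is the difference in days for treated and control tumors to reach 750 mg. Net log cell kill is tumor burden reduction during therapy. Cured mice were excluded.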

[4] = system: L1210; assay: Tested for in vivo weight change against murine L1210 leukemia at the dose of 10 mg/kg per injection in experiment 2; details: Mus musculus; how it was run: as §1

With [Pt(cis-1,4-dach)CL2] the Weight change [1] was -4.8 g.

CISPLATIN gave a Survivors [2] of 0, a T-C [3] of 15.9 days and a Weight change [4] of -3.3 g.
